Screening results: PubChem BioAssay, several laboratories
NPY1 pot ag = human NPY-Y1 potentiation or agonism, primary screen | P25929 | NPY-Y1 expressing cells, potentiator/agonist activation | activation, % at 3.6 µM | 0.37% of 220,000 active | AID 1304; in the data active means activation above about 33%, passing the limit was not always enough;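 further: cells stimulated with NPY at EC10 then isoproterenol at EC100; 0% = low agonist plus stimulus and 100% = saturating agonist plus stimulus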
NPY Y2 blocker = blocks the human neuropeptide Y Y2 receptor | inhibition, % at 2.7 µM | 0.99% of 140,000 active | NPY-Y2 expressing cells, antagonist mode; in the data active means inhibition above about 17%;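 further: 0% = vehicle with agonist challenge and 100% = reference antagonist with challenge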
Target sequence (P49146 whole entry, looked up): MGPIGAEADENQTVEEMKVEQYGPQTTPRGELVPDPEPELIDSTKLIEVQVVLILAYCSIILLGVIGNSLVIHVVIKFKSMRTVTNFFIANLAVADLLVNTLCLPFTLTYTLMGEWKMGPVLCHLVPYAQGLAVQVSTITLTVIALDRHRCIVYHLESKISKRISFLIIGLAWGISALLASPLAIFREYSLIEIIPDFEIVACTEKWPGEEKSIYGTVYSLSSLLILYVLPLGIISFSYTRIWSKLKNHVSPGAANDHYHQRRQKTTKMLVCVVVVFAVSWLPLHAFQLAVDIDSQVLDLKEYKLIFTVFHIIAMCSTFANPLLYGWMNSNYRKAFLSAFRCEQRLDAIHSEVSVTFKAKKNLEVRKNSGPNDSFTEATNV
NPY2 pot ag = potentiates or activates human NPY-Y2 receptor | cells expressing NPY-Y2, potentiator/agonist read-out | 0.45% of 220,000 active | activation, % at 3.6 µM; in the data active means activation above about 27%;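 further: cells stimulated with NPY near EC25 plus isoproterenol at EC100; 0% = vehicle plus submaximal agonist and 100% = vehicle plus saturating agonist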
INS promoter inh = TRM-6 insulin promoter activity inhibition. TRM-6 cells, insulin promoter-eGFP reporter, imaging; reporter expression induced with tamoxifen. inhibition, % at 2 µM. 0.9% of 130,000 active. AID 1273;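 active means inhibition above the mean plus 3 SD, with well images judged a real hit on visual review, cut at about 60% in these data, passing the limit was not always enough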
NPY-Y1 antag = NPY-Y1 (human) receptor antagonism; P25929; HEK293-CNG Y1 cells, membrane potential fluorescence; NPY at EC95, then isoproterenol; inhibition, % at 3.6 µM; 1% of 200,000 active; AID 1040;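 active means inhibition above the campaign mean inhibition of all tested compounds plus 3 SD, cut at about 20% in these data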;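 further: 0% = DMSO wells given NPY plus isoproterenol and 100% = isoproterenol alone without NPY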
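System: HEK293 cells with Y1 receptor plus CNG channel / Probe or stimulus: NPY 25 nM then isoproterenol 1 µM plus Ro 20-1724 25 µM / Compound: one concentration, 3.6 µM, in 0.4% DMSO / Schedule: compound incubation 1 h at room temperature, readout 45 min post-stimulation / Measured by: membrane potential fluorescence / Read-out: % inhibition of NPY effect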
RAM inhibit = yeast RAM network inhibition. 1.8% of 190,000 active. inhibition, % at 50 µM. S. cerevisiae dse1pr::URA3 reporter, 5-FOA growth OD615, 2 d; analog-sensitive cbk1-as2 kinase mutant strain;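 active means inhibition above a set limit, 3 SD over mean compound inhibition, cut at about 8.4% in these data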;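 further: 0% = DMSO-only wells with no growth and 100% = 10 µM 1-NA-PP1 full growth; inhibition rescues growth on 5-FOA so higher OD means more RAM inhibition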
* hit, by the source's call; . = no result given. Hits are enriched below; roughly 3.8% of the tested compounds scored in any of these assays.

SMILES	NPY1 pot ag	NPY Y2 blocker	NPY2 pot ag	INS promoter inh	NPY-Y1 antag	RAM inhibit
CC(C)(C)NCC(O)COc1ccccc1C(=O)CCc1ccccc1 (stereo not given)	102.5*	10.0	101.7*	-25.8	-15.8	-0.8
Cc1c(Cl)cccc1NC(=O)CN1CCC(C(O)(c2ccccc2)c2ccccc2)CC1	-12.6	1.6	-4.2	0.0	5.2	-0.4
COC(=O)/C=c1/s/c(=C(\C#N)C(=O)NCc2ccco2)n(-c2ccc(C)cc2)c1=O	-3.0	1.9	2.6	.	0.8	8.5*
COc1cc(O)sc1C=Nc1ccc(Cl)cc1Cl	-11.7	.	-13.1	.	7.5	4.1
O=C(Nc1cc(Sc2nc3ccccc3s2)cc([N+](=O)[O-])c1)c1ccccc1	-19.7	-0.9	14.6	6.7	0.3	5.4
CC(C)CCC(C(=O)O)C(C)CC(=O)NNC(=O)c1ccco1 (stereo not given)	-7.5	.	-10.5	.	-0.8	0.5
CCCOP(=O)(OCCC)C(Nc1cccc(C(F)(F)F)c1)c1ccc(C)cc1 (stereo not given)	1.8	13.2	16.8	24.1	5.3	10.3*
C=CCSC1=N/C(=C\c2cccnc2)C(=O)N1c1ccc(OC)cc1	-23.3	3.1	-11.9	-6.7	6.0	4.5
CC(=O)c1ccc(NC(=O)C2C3C=CC(C3=C(c3ccccc3)c3ccccc3)C2C(=O)O)cc1 (stereo not given)	-25.1	.	-16.8	0.0	15.0	10.3*
CN(Cc1ccccc1)S(=O)(=O)c1ccc2[nH]cc(C(=O)NCC3CCCO3)c(=O)c2c1 (stereo not given)	0.0	2.1	3.5	.	-5.3	8.7*
COc1ccc(-c2cc(C(F)F)n3ncc(C(=O)Nc4cc(C)on4)c3n2)cc1	18.0	.	3.7	28.6	-2.9	2.8
CN1CCN(C(=O)C2=C[C@H](C(C)(C)C)C[C@H](OCCCCO)O2)CC1	14.3	.	-4.0	.	-3.7	0.0
N=c1c2c(-c3ccccc3)c(-c3ccccc3)oc2ncn1CCCN1CCOCC1	-93.4	26.7*	-6.6	.	21.1*	2.4
COc1ccc(CC2(CO)CCN(CC3=Cc4cc(Cl)ccc4OC3)CC2)cc1	-16.7	.	-15.9	13.3	12.3	-0.4
O=C(Nc1cnn(Cc2ccc(F)cc2)c1)c1cc(-c2ccco2)on1	0.0	.	3.4	.	1.2	5.9
Cn1nc(C(F)(F)F)c(-c2cccc(C(F)(F)F)c2)c1NC(=O)Nc1ccc(F)cc1	110.5*	.	102.2*	.	.	.
COCC(=O)NC1CCN(S(=O)(=O)c2cccc(C(C)=O)c2)CC1	9.6	.	2.7	.	0.9	1.1
COc1ccc(NC(=O)O/N=C2/CCCc3ccc(OC)cc32)cc1	98.5*	4.6	-4.4	.	3.4	2.6
COc1ccc(-c2cc(=O)c3ccccc3s2)cc1	18.6	-1.5	5.8	.	-0.6	8.8*
O=c1c2c(nc3nc(Cc4ccccc4)[nH]n13)CCC2	-11.9	4.0	3.2	92.3*	5.1	0.7
O=C(CNC(=S)N(Cc1ccccc1)Cc1ccccc1F)NCCc1ccccc1	-5.3	.	-3.7	-20.0	-3.7	11.4*
Cc1ccc(-c2c[nH]c(=S)n2-c2ccccc2)cc1	9.2	.	4.3	.	4.7	2.2
Cc1ccc(C(=O)O/N=C2\CCSc3ccc(C)cc32)cc1	-8.5	20.8*	-11.6	4.5	23.0*	3.8
O=C(Cn1cnc2ccccc2c1=O)Nc1ccc(-c2nnc3n2CCCCC3)cc1	19.7	1.0	2.7	92.9*	-2.8	0.5
N#Cc1nc(COc2ccccc2Cl)oc1NCc1cccnc1	-2.9	-2.0	0.0	67.6	4.6	1.8
SMILES	NPY1 pot ag	NPY Y2 blocker	NPY2 pot ag	INS promoter inh	NPY-Y1 antag	RAM inhibit
NNC(=O)CN1C(c2ccc(Br)cc2)=Nc2ccc(Br)cc2C1c1ccccc1 (stereo not given)	-6.4	1.7	-3.4	28.6	6.4	2.4
O=C(/C=C/c1ccc(Br)cc1)Nc1ccc(S(=O)(=O)Nc2ncccn2)cc1	9.3	.	-10.7	.	3.0	9.8*
CSc1nc(-c2ccccc2F)c(C#N)c(=O)n1C	9.4	.	2.3	-6.2	2.1	8.6*
CNC(=O)c1cc(NC(=O)CCn2nc(-c3ccccc3)c3ccccc3c2=O)ccc1OC	-5.2	.	6.6	.	.	.
Oc1ccc(Br)cc1C=Nc1ccc2c3c(cccc13)CC2	-5.6	-0.2	4.1	-103.7	4.6	10.3*
COc1cc2c(cc1OC)-c1cc(OCc3ccccc3Cl)nc(=O)n1CC2	-37.9	4.2	-15.3	65.6*	-0.4	7.2
Cn1c(=O)c(Oc2ccc(F)cc2)c(O)c2ccccc21	17.2	1.2	15.8	64.3*	-1.3	-0.6
Cc1nnc(SC2CC(=O)N(c3ccccc3)C2=O)s1 (stereo not given)	9.9	-0.4	-14.8	.	-1.3	-0.9
CCCCNS(=O)(=O)c1ccc2nc(SCC(=O)Nc3ccccc3Cl)[nH]c2c1	8.7	1.8	11.8	.	-0.4	9.4*
Cc1cc(C=C(C#N)C#N)c(C)n1-c1ccccc1	-15.0	5.6	-17.2	0.0	5.2	1.0
CCOC(=O)c1sc2ccccc2c1OC(=O)c1ccc(C)cc1	-6.7	12.1	4.6	.	-1.2	8.7*
Cc1ccc2cc3cc(C(=O)NCCCN4CCCCCC4)oc3nc2c1	-14.9	1.0	-4.9	-100.0	0.7	1.6
COc1ccc(C(=O)NCc2ccc3c(c2)OCO3)cc1S(=O)(=O)N(C)Cc1ccccc1	-17.2	4.1	3.0	.	2.9	9.6*
CCc1cccc(C)c1NC(=O)CNCc1ccccc1	-1.9	2.1	-3.3	.	-4.8	1.3
COc1ccccc1Cn1c(=O)c2ccccc2n2c(Sc3ncnc4sccc34)nnc12	-4.4	4.3	-0.1	78.6*	6.2	0.3
O=C1CCCN1c1ccc(S(=O)(=O)N2CCCCC2)cc1[N+](=O)[O-]	5.4	.	-2.4	.	-0.9	0.4
CCOc1ccc2nc(NCCCNS(=O)(=O)c3ccc(F)cc3)c(C#N)cc2c1	-0.7	0.9	-9.9	-106.2	-1.8	4.7
CCNc1nc(NC(C)C)nc(N(n2cnnc2)S(=O)(=O)c2ccc(C)cc2)n1	-14.8	1.9	6.0	37.0	0.5	1.9
COc1cc2c(cc1OC)C(=S)NC(C)(C)C2	103.3*	7.7	46.1*	6.8	-2.6	-0.5
Cc1ccccc1-n1c(SCC(=O)c2c(N)n(C)c(=O)n(C)c2=O)nc2sc3c(c2c1=O)CCCC3	8.1	-1.2	-10.6	-12.5	1.1	3.1
N#CC(=C1CCCC1)c1nc(-c2ccccc2)cs1	-27.1	-0.3	-15.9	-2.8	14.3	2.9
COc1ccc(C(=O)COC(=O)c2cc(S(=O)(=O)NCc3ccccc3)ccc2O)cc1	7.1	.	7.9	.	0.1	9.1*
COc1ccc(S(=O)(=O)NC(C(=O)NCCc2ccccn2)C(C)C)cc1 (stereo not given)	-13.2	.	5.6	-150.0	-1.1	1.8
Cc1cc(Cl)ccc1OC(C)C(=O)Nc1ccccc1N1CCOCC1 (stereo not given)	-3.7	8.9	3.6	.	6.5	9.5*
